Assays:
Conditions in all cases: stereoisomer not certain
OR10D3 (Homo sapiens) = OR10D3 (Homo sapiens) (UniProt Q8NH80)
In short: (§1)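 Assay methods differ from source to source, frequently being transient luciferase assays in mammalian cell lines. For each receptor–molecule pair, the label responsive (active) applies when the original authors judged the measured signal statistically different from baseline, and non-responsive (inactive) applies otherwise.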

OR10G2 (Homo sapiens) = OR10G2 (Homo sapiens) (UniProt Q8NGC3)
In short: as §1

OR10G3 (Homo sapiens) = OR10G3 (Homo sapiens) (UniProt Q8NGC4)
In short: as §1

OR10G4 (Homo sapiens) = OR10G4 (Homo sapiens) (UniProt Q8NGN3)
In short: as §1

OR10G6 (Homo sapiens) = OR10G6 (Homo sapiens) (UniProt Q8NH81)
In short: as §1

OR10G7 (Homo sapiens) = OR10G7 (Homo sapiens) (UniProt Q8NGN6)
In short: as §1

OR10G8 (Homo sapiens) = OR10G8 (Homo sapiens) (UniProt Q8NGN5)
In short: as §1

OR10G9 (Homo sapiens) = OR10G9 (Homo sapiens) (UniProt Q8NGN4)
In short: as §1

OR10H1 (Homo sapiens) = OR10H1 (Homo sapiens) (UniProt Q9Y4A9)
In short: as §1

OR10H2 (Homo sapiens) = target: T1, OR10H2 (Homo sapiens) (UniProt O60403)
T1 sequence (whole entry): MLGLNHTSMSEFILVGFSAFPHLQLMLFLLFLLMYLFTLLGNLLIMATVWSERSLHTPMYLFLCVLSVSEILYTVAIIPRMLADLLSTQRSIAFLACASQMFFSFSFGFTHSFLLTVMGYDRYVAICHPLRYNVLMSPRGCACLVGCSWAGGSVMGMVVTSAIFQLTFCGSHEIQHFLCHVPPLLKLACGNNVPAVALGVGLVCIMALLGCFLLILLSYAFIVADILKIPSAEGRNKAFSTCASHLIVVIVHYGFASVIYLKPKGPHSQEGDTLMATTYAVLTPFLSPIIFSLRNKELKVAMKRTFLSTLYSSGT
In short: as §1

Measured: odorant receptor agonist call

Sequence of OR10G8 (Homo sapiens) (Q8NGN5 whole entry): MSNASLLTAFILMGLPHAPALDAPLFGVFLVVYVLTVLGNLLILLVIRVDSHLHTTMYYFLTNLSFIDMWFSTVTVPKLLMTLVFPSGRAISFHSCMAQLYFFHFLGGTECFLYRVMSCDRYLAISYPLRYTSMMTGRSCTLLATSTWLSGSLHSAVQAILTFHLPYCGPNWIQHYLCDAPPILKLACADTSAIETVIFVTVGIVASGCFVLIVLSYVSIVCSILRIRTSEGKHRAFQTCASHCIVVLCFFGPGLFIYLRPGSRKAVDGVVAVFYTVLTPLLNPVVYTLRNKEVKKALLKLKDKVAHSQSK
Sequence of OR10G4 (Homo sapiens) (Q8NGN3 whole entry): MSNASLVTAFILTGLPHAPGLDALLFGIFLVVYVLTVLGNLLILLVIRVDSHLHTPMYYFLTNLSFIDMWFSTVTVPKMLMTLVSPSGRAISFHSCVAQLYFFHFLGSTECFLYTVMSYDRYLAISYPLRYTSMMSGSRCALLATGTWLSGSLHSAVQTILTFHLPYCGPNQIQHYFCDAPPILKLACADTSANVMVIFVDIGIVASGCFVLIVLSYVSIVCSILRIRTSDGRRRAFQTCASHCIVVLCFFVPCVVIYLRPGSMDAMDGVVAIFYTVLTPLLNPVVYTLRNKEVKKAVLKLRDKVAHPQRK
Sequence of OR10G6 (Homo sapiens) (Q8NH81 whole entry): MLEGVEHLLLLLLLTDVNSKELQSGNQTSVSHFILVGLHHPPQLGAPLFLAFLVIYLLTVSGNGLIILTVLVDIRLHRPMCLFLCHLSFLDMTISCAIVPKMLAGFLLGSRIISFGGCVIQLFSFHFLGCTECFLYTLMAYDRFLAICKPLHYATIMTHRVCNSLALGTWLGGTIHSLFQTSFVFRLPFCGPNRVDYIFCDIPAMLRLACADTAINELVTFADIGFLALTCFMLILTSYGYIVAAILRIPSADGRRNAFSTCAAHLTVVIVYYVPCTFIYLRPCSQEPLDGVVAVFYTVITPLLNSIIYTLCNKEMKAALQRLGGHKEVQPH
Sequence of OR10G3 (Homo sapiens) (Q8NGC4 whole entry): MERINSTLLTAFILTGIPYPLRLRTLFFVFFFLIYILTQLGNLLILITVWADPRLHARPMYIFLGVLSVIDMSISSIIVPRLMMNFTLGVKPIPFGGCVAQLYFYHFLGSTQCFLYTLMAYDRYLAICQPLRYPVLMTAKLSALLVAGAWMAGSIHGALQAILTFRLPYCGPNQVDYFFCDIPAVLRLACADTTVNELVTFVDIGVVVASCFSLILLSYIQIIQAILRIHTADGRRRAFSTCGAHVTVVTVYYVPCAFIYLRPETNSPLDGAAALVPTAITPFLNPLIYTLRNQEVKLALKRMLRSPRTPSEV
Sequence of OR10G7 (Homo sapiens) (Q8NGN6 whole entry): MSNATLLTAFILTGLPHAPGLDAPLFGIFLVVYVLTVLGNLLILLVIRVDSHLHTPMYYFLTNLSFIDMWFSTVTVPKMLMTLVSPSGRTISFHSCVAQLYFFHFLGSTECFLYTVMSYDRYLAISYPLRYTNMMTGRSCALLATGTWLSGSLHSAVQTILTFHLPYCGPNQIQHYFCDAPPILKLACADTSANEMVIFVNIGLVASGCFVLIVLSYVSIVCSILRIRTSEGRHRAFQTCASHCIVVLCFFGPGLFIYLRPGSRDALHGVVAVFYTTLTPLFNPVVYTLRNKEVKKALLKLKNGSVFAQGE
Sequence of OR10G2 (Homo sapiens) (Q8NGC3 whole entry): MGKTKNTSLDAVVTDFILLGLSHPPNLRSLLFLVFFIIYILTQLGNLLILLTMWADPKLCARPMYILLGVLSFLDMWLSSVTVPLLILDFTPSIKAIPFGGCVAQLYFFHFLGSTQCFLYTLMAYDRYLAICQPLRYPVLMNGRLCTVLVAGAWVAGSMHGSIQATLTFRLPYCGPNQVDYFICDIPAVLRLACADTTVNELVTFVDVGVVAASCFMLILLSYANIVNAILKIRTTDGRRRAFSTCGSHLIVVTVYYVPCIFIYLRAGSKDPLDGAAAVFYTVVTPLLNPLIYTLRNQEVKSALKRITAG
Sequence of OR10H1 (Homo sapiens) (Q9Y4A9 whole entry): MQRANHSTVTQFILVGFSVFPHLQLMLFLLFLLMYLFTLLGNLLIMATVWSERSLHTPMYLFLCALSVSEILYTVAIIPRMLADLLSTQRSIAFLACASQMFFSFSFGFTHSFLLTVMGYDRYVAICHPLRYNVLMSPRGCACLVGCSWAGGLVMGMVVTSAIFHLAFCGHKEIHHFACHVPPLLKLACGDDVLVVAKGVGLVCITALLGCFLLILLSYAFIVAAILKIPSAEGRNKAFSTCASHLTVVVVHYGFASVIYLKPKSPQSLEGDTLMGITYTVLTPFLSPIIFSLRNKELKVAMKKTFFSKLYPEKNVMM
Sequence of OR10G9 (Homo sapiens) (Q8NGN4 whole entry): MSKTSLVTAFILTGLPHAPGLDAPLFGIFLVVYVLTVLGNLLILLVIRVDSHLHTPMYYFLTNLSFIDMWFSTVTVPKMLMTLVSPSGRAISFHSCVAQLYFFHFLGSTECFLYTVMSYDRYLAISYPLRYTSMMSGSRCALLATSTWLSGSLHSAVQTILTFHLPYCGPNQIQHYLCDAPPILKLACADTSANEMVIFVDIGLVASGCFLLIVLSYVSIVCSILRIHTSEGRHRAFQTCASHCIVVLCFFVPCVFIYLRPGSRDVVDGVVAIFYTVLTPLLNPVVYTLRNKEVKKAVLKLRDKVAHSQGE
Sequence of OR10D3 (Homo sapiens) (Q8NH80 whole entry): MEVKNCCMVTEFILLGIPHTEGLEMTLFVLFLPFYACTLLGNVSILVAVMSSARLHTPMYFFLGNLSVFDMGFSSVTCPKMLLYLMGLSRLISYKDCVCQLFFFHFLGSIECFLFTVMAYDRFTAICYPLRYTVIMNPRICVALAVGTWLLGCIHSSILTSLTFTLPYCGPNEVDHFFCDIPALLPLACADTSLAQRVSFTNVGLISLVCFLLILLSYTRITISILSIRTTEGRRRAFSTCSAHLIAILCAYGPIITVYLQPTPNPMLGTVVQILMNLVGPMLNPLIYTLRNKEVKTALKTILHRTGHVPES

C=CCOC(=O)Cc1ccccc1
inactive: all assays above

Cc1c([N+](=O)[O-])c(C)c([N+](=O)[O-])c(C(C)(C)C)c1[N+](=O)[O-]
not listed: OR10D3 (Homo sapiens)
inactive: all other assays above

O=CC=Cc1ccccc1
active: OR10H2 (Homo sapiens)

Source: the M2OR odorant receptor database
